The text below walks through data of PubChem BioAssay.

Assay [1] can be described thus: reduced viability of SK-BR-3 breast cancer cells – cell-based, 24 h, human, pilot screen (AID 572;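 active means viability at or below 10% of carrier control in both of two separate runs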;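 further: compound exposure lasted between 18 and 24 h rather than exactly 24 h; 100% = carrier-treated control wells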). To be noted: SK-BR-3 viability, CellTiter-Glo luminescence, at 10 µM, stronger effect = lower value. (In general: Cellular ATP, detected with luciferase, serves as a proxy for viable cell number.)
Assay [2] can be described thus: HUVEC growth inhibition – cell-based, human, primary screen (AID 575;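 active means viability at or below 30% in both replicate assays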;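 further: 100% = median of untreated cell wells with 0.1% DMSO on each plate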). The note with it: HUVEC proliferation, CellTiter-Glo luminescence, 72 h; at 10 µM; stronger effect = lower value. The procedure, abridged:
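Assay system: primary human umbilical vein endothelial cells / Buffer or medium: endothelial basal medium with 2% FBS plus growth supplements / Compound dosing: one dose, 10 µM final, 0.1% DMSO / Timing: 72 h treatment at 37 °C / Signal: CTG luminescence / Benchmarks: 32 DMSO-only cell-control wells (high), 32 MePR drug-control wells (low) per plate / Plate: collagen-coated 384-well format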

A short description of assay [3]: H69AR cell proliferation blockers – human, duplicate replicates, primary screen (AID 580;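 active means viability at or under a set limit in both replicates, limit being median viability minus 3 SD, cut at about 48% in these data, passing the limit was not always enough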;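 further: 100% = mean luminescence of untreated wells and 0% = no signal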). To be noted: H69AR lung tumor cells viability, ATP luminescence, 72 h; at 10 µM; stronger effect = lower value.
The nature of assay [4]: MRP1 drug-resistance reversers in H69AR cells – cell-based, doxorubicin co-treatment, pilot screen (AID 601). The note with it: CellTiter-Glo, 72 h, at 10 µM; for differential viability (reversal): stronger effect = higher value.
Assay [5] is described as follows: yeast transport mutant growth inhibition pilot in 384-well plates, post-Golgi transport modulator project (AID 636; in the data active means inhibition above about 31%). To be noted: absorbance 615 nm, about 18 h, stronger effect = higher value.
Assay [6] is described as follows: growth suppression of yeast trafficking mutant, preliminary HTS, modulators of trafficking downstream of Golgi apparatus project, 1536-format plate, OD 615 nm (AID 637; in the data active means inhibition above about 30%). To be noted: yeast transport mutant growth, absorbance 615 nm, 18 h; stronger effect = higher value.
The mark [7] stands for this setting: H69AR cells + 2 uM doxorubicin, measured here: viability with 2 uM doxorubicin, stronger effect = lower value.
Where [8] appears, read: H69AR cells, compound alone cytotoxicity.

The source made the active and inactive calls.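 How the source made its calls, unless noted: active means viability loss from added drug above about 55%, and viability with drug at most 40%, in both replicates (limit read from the data, passing the limit was not always enough); inconclusive means both conditions met in only one replicate; inactive means neither replicate meets both conditions.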

`c1n[nH]c(SCCCCSc2ncn[nH]2)n1`: the viability (usually a read-out of living cells in per cent, often relative to untreated cells) in assay [1] was 101% (inactive); in assay [2], 108% (inactive); in assay [3], 108% (inactive); in assay [4] (setting [7]), 93.9%; in assay [4] (setting [8]), 108%. For the same compound, the differential viability (reversal) in assay [4] (H69AR cells + 2 uM doxorubicin) is 13.8% (inactive). The inhibition (as a rule, the drop in the measured response relative to a control, in per cent) was -6.71% (inactive) in assay [5] and 2.91% (inactive) in assay [6].
Take `C=CCN=C1SCC(=O)N1S(=O)(=O)c1ccc(C)cc1`: the viability in assay [1] was 88% (inactive); in assay [2], 89.1% (inactive); in assay [3] it was 113% (inactive); in assay [4] (setting [7]) it was 99.4%; in assay [4] (setting [8]) it was 113%. For the same compound, the differential viability (reversal) in assay [4] (H69AR cells + 2 uM doxorubicin) is 13.6% (inactive). In addition, the inhibition is -4.73% (inactive) in assay [5] and 1.64% (inactive) in assay [6].
As to `Nc1nc2ccc(OC(F)(F)F)cc2s1`, the viability in assay [1] is 88% (inactive); in assay [2], 76.5% (inactive); in assay [3], 71.9% (inactive); in assay [4] (setting [7]) it was 91.6%; in assay [4] (setting [8]) it was 71.9%. Moreover, the differential viability (reversal) in assay [4] (H69AR cells + 2 uM doxorubicin) was -19.7% (inactive). Besides, the inhibition in assay [5] was -0.13% (inactive); in assay [6], 0.33% (inactive).
In the case of `C[C@H](CCC(=O)O)[C@H]1CC[C@H]2[C@@H]3C(=O)C[C@@H]4CC(=O)CC[C@]4(C)[C@H]3CC(=O)[C@]12C`, the viability in assay [1] was 128% (inactive); in assay [2], 88.9% (inactive); in assay [3], 96% (inactive); in assay [4] (setting [7]), 102%; in assay [4] (setting [8]), 96%. Moreover, the differential viability (reversal) in assay [4] (H69AR cells + 2 uM doxorubicin) was -6.55% (inactive). The inhibition in assay [5] was 0.65% (inactive); in assay [6] it was -0.83% (inactive).
Consider `COc1cc([C@@H]2[C@H]3CN(C)CC=C3C(C#N)=C(N)C2(C#N)C#N)cc2c1OCO2`, for which the viability in assay [1] was 101% (inactive); in assay [2], 93.1% (inactive); in assay [3], 89.8% (inactive); in assay [4] (setting [7]), 94.8%; in assay [4] (setting [8]), 89.8%. In addition, the differential viability (reversal) in assay [4] (H69AR cells + 2 uM doxorubicin) is -5.09% (inactive). In addition, the inhibition is -2.19% (inactive) in assay [5] and 0.18% (inactive) in assay [6].
As to `Cn1c(=O)c2c(ncn2CCO)n(C)c1=O`, the viability is 119% (inactive) in assay [1]; 91% (inactive) in assay [2]; 100% (inactive) in assay [3]; 93% in assay [4] (setting [7]); 100% in assay [4] (setting [8]). Besides, the differential viability (reversal) in assay [4] (H69AR cells + 2 uM doxorubicin) was 7.42% (inactive). The values for the inhibition in assay [5] and in assay [6] were 0% (inactive) and 0.67% (inactive), respectively.
On to `CC(=O)c1c(O)cc(C)n(Nc2nc(C)cc(C)n2)c1=O`, for which the viability is 91% (inactive) in assay [1]; 84.6% (inactive) in assay [2]; 71.9% (inactive) in assay [3]; 100% in assay [4] (setting [7]); 71.9% in assay [4] (setting [8]). In assay [4] (H69AR cells + 2 uM doxorubicin), the differential viability (reversal) is -28.5% (inactive). Besides, the inhibition was -4.05% (inactive) in assay [5] and -0.73% (inactive) in assay [6].
In the case of `CCOC(=O)Cc1nnc(Nc2cccc(O)c2)c2ccccc12`, the viability was 98% (inactive) in assay [1]; 95.4% (inactive) in assay [2]; 106% (inactive) in assay [3]; 85.8% in assay [4] (setting [7]); 106% in assay [4] (setting [8]). The differential viability (reversal) in assay [4] (H69AR cells + 2 uM doxorubicin) was 20.6% (inactive). In addition, the inhibition in assay [5] is -3.65% (inactive); in assay [6] it was 0% (inactive).
On to `c1cc2c(cc1Cn1cnnn1)OCO2`, for which the viability was 96% (inactive) in assay [1]; 96.9% (inactive) in assay [2]; 105% (inactive) in assay [3]; 92.7% in assay [4] (setting [7]); 105% in assay [4] (setting [8]). In assay [4] (H69AR cells + 2 uM doxorubicin), the differential viability (reversal) is 12.3% (inactive). The inhibition in assay [5] is -1.95% (inactive); in assay [6], 4.26% (inactive).
On to `CCOC(=O)c1cnc(-n2nc(C)cc2C)nc1N1CC(C)OC(C)C1` (centres undefined), for which the viability in assay [1] is 127% (inactive); in assay [2] it was 105% (inactive); in assay [3], 86.1% (inactive); in assay [4] (setting [7]), 76.4%; in assay [4] (setting [8]), 86.1%. In addition, the differential viability (reversal) in assay [4] (H69AR cells + 2 uM doxorubicin) is 9.65% (inactive). Further, the inhibition in assay [5] is -3.47% (inactive); in assay [6] it was 0.73% (inactive).
Consider `C=CCn1c(SCC#N)nc2c(c1=O)C(C)(C)Cc1ccccc1-2`, for which the viability was 104% (inactive) in assay [1]; 76.2% (inactive) in assay [2]; 78.8% (inactive) in assay [3]; 85% in assay [4] (setting [7]); 78.8% in assay [4] (setting [8]). Further, the differential viability (reversal) in assay [4] (H69AR cells + 2 uM doxorubicin) was -6.17% (inactive). Moreover, the inhibition is -5.62% (inactive) in assay [5] and 3.71% (inactive) in assay [6].
For `CN/C(=C/[N+](=O)[O-])NCCSCc1ccc(CN(C)C)o1`, the viability in assay [1] is 116% (inactive); in assay [2], 87.7% (inactive); in assay [3], 94.2% (inactive); in assay [4] (setting [7]) it was 95%; in assay [4] (setting [8]), 94.2%. Besides, the differential viability (reversal) in assay [4] (H69AR cells + 2 uM doxorubicin) was -0.85% (inactive). Besides, the results for the inhibition in assay [5] and in assay [6] were -2.47% (inactive) and 4% (inactive), respectively.
As to `CCc1ccc2[nH]c(=O)c(C(c3nnnn3CC3CCCO3)N3CCN4CCCC4C3)cc2c1` (centres undefined), the viability in assay [1] is 100% (inactive); in assay [2] it was 109% (inactive); in assay [3], 105% (inactive); in assay [4] (setting [7]), 91.1%; in assay [4] (setting [8]) it was 105%. The differential viability (reversal) in assay [4] (H69AR cells + 2 uM doxorubicin) is 14.1% (inactive). Further, the inhibition in assay [5] is -3.2% (inactive); in assay [6] it was -2.55% (inactive).
Regarding `CCCCN1CN(S(=O)(=O)c2cccs2)c2nc3ccccc3nc21`, the viability in assay [1] was 97% (inactive); in assay [2], 109% (inactive); in assay [3], 83.7% (inactive); in assay [4] (setting [7]), 88.8%; in assay [4] (setting [8]), 83.7%. Besides, the differential viability (reversal) in assay [4] (H69AR cells + 2 uM doxorubicin) is -5.09% (inactive). Also, the inhibition is -10.1% (inactive) in assay [5] and -4.18% (inactive) in assay [6].
On to `Cc1nc2cc(C(=O)O)ccc2n1-c1ccc(F)cc1F`, for which the viability in assay [1] is 120% (inactive); in assay [2] it was 94.3% (inactive); in assay [3], 101% (inactive); in assay [4] (setting [7]), 93.7%; in assay [4] (setting [8]), 101%. In addition, in assay [4] (H69AR cells + 2 uM doxorubicin), the differential viability (reversal) was 7.17% (inactive). Further, the inhibition in assay [5] was -4.42% (inactive); in assay [6], 2.62% (inactive).
Take `c1ccc(-c2ccc(C(c3ccccc3)n3ccnc3)cc2)cc1` (centres undefined): the viability in assay [1] was 140% (inactive); in assay [2], 74.3% (inactive); in assay [3], 63.3% (inactive); in assay [4] (setting [7]), 66%; in assay [4] (setting [8]) it was 63.3%. For the same compound, in assay [4] (H69AR cells + 2 uM doxorubicin), the differential viability (reversal) was -2.76% (inactive). Besides, the inhibition in assay [5] and in assay [6] was 100% (active) throughout.
In the case of `CC(=O)Nc1cc(NC(C)=O)cc(C(=O)OCC(=O)N2CC(C)OC(C)C2)c1` (centres undefined), the viability in assay [1] is 94% (inactive); in assay [2] it was 99.9% (inactive); in assay [3] it was 102% (inactive); in assay [4] (setting [7]), 94.1%; in assay [4] (setting [8]), 102%. The differential viability (reversal) in assay [4] (H69AR cells + 2 uM doxorubicin) is 8.29% (inactive). Besides, the inhibition in assay [5] was -6.62% (inactive); in assay [6], -3.64% (inactive).
`COc1cc(NS(=O)(=O)c2ccc(N)cc2)ncn1`: the viability in assay [1] was 107% (inactive); in assay [2] it was 75% (inactive); in assay [3] it was 92% (inactive); in assay [4] (setting [7]), 65%; in assay [4] (setting [8]), 92%. The differential viability (reversal) in assay [4] (H69AR cells + 2 uM doxorubicin) was 27% (inactive). Also, the inhibition in assay [5] was -1.56% (inactive); in assay [6], 2.5% (inactive).
